Measurements taken from ChEMBL document CHEMBL1151199, “5-methylcoumaranones from Mutisia friesiana and their bioactivity” (2004).
Active and inactive are the calls of the source. No cut-off for these calls is given here.

Experiments:
Staphylococcus aureus [1] = assay: Antibacterial activity against Staphylococcus aureus ATCC 29213 at 10 ug/disk after 48 hrs by standard paper sensitivity disk-agar plate method; type: functional; details: ATCC 29213, 48 h, read-out: IZ
Cladosporium cucumerinum [2] = assay: Antifungal activity against Cladosporium cucumerinum at 10 ug/spot after 2 to 3 days by bioautographic assay; type: functional
In short: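 TLC bioautography: samples spotted onto a TLC plate with graduated capillaries and assayed against the plant pathogen Cladosporium cucumerinum. Activity is read as the diameter (mm) of the inhibition zone around the spot. Benomyl served as the reference fungicide.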

Escherichia coli = assay: Antibacterial activity against Escherichia coli ATCC 25922 at 100 ug/disk after 48 hrs by standard paper sensitivity disk-agar plate method; type: functional, organism-based
In short: (§1)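 Agar in Petri dishes inoculated with the test organism (E. coli ATCC 25922, S. aureus ATCC 29213 or C. albicans BE 138/99). Samples were loaded at 100 µg per 5 mm paper disk, and the disks were placed on the agar. The read-out was the diameter of the inhibition zone in mm.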

Cladosporium cucumerinum [3] = assay: Antifungal activity against Cladosporium cucumerinum at 100 ug/spot after 2 to 3 days by bioautographic assay; type: functional
In short: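 Each sample was dissolved at 10 mg ml-1 in CH2Cl2, and 10 µL was spotted onto a TLC plate by graduated capillary, giving 100 µg/spot. The plate was then assayed bioautographically against Cladosporium cucumerinum. Benomyl served as the reference fungicide, applied at 10 µg/spot. The read-out was the inhibition zone in mm.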

Candida albicans = assay: Antifungal activity against Candida albicans BE 138/99 at 100 ug/disk after 48 hrs by standard paper sensitivity disk-agar plate method; type: functional, organism-based; in short: as §1
Staphylococcus aureus [4] = assay: Antibacterial activity against Staphylococcus aureus ATCC 29213 at 100 ug/disk after 48 hrs by standard paper sensitivity disk-agar plate method; type: functional; details: ATCC 29213, 48 h, read-out: IZ; in short: as §1

Row | SMILES | zone of inhibition at 10 µg/disc (Staphylococcus aureus [1]) | inhibition zone (IZ) (Cladosporium cucumerinum [2]) | Activity (Escherichia coli) | inhibition zone (IZ) (Cladosporium cucumerinum [3]) | Activity (Candida albicans) | zone of inhibition at 100 µg/disc (Staphylococcus aureus [4])
1 | CC1(C)S[C@@H]2[C@H](NC(=O)[C@H](N)c3ccccc3)C(=O)N2[C@H]1C(=O)O [AMPICILLIN] | 14 mm |  |  |  |  | 
2 | CCCCNC(=O)n1c(NC(=O)OC)nc2ccccc21 [BENOMYL] |  | 20 mm |  |  |  | 
3 | CC(C)=CCC/C(C)=C/CC1(O)Oc2cccc(C)c2C1=O (stereo not drawn) [MUTISICOUMARANONE A] |  |  | inactive | 8 mm | inactive | 10 mm
4 | CC(C)=CC(O)C(=O)/C(C)=C/CC/C(C)=C/CC1(O)Oc2cccc(C)c2C1=O (stereo not drawn) [MUTISICOUMARANONE B] |  |  | inactive | 14 mm | inactive | 10 mm
5 | C/C(=C\CC1(O)Oc2cccc(C)c2C1=O)CC/C=C(\C)C(=O)/C=C/C(C)(C)O (stereo not drawn) [MUTISICOUMARANONE C] |  |  | inactive | 14 mm | inactive | 10 mm
6 | CC(C)=CCC(O)/C(C)=C/CC/C(C)=C/CC1(O)Oc2cccc(C)c2C1=O (stereo not drawn) [MUTISICOUMARANONE D] |  |  | inactive | 10 mm | inactive | 10 mm
